Source: ChEMBL document CHEMBL2385063, “Identification of 2-(2-(1-naphthoyl)-8-fluoro-3,4-dihydro-1H-pyrido[4,3-b]indol-5(2H)-yl)acetic acid (setipiprant/ACT-129968), a potent, selective, and orally bioavailable chemoattractant receptor-homologous molecule expressed on Th2 cells (CRTH2) antagonist” (J Med Chem, 2013)

target: T1, Thromboxane A2 receptor (Homo sapiens, UniProt P21731); assay: Antagonist activity at human prostanoid TP2 receptor expressed in HEK293 cells assessed as inhibition of calcium flux after 30 to 40 mins by FLIPR assay; format: functional, cell-based
T1 sequence (P21731 whole entry): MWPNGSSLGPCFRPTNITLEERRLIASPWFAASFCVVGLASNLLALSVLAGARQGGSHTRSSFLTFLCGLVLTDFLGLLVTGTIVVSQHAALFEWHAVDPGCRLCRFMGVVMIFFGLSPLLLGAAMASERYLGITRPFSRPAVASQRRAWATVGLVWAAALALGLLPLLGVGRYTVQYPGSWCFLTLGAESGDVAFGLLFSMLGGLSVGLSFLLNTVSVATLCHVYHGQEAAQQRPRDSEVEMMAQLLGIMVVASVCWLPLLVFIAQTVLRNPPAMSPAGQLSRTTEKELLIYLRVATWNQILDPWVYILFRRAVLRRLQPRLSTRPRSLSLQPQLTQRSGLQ

Row | SMILES | IC50 [nM]
1 | COc1ccc2c(c1)c1c(n2CC(=O)O)CCN(C(=O)c2ccccc2)C1 | > 25000
2 | O=C(O)Cn1c2c(c3ccccc31)CN(C(=O)C1CCCCC1)CC2 | > 25000

Further lines, results first:

Row | IC50 [nM] | SMILES
3 | > 25000 | O=C(O)Cn1c2c(c3cc(Cl)ccc31)CN(C(=O)c1cccc3ccccc13)CC2
4 | > 25000 | O=C(O)Cn1c2c(c3cc(C(F)(F)F)ccc31)CN(C(=O)c1cccc3ccccc13)CC2
5 | > 25000 | O=C(O)Cn1c2c(c3cc(F)cc(Cl)c31)CN(C(=O)c1cccc(Cl)c1)CC2

target: T2, Prostaglandin E2 receptor EP4 subtype (Homo sapiens, UniProt P35408); assay: Inhibition of beta-arrestin binding to recombinant human prostanoid EP4 receptor expressed in HEK293 cell membranes by beta-lactamase complementation assay
T2 sequence (P35408 whole entry): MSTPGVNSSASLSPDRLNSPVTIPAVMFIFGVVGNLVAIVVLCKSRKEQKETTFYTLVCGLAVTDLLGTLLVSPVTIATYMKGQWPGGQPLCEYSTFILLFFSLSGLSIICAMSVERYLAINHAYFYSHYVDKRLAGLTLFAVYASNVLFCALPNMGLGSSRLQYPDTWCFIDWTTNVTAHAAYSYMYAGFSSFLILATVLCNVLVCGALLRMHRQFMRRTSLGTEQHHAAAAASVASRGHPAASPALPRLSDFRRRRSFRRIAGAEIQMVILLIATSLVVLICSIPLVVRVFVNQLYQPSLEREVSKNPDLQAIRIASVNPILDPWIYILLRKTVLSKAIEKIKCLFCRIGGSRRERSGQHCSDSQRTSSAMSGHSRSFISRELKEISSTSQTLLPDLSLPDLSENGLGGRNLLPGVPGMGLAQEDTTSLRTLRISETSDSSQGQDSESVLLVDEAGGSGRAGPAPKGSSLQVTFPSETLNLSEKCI

Row | IC50 [nM] | SMILES
6 | > 10000 | O=C(O)Cn1c2c(c3cc(Cl)ccc31)CN(C(=O)c1cccc3ccccc13)CC2
7 | > 10000 | O=C(O)Cn1c2c(c3cc(C(F)(F)F)ccc31)CN(C(=O)c1cccc3ccccc13)CC2
8 | > 10000 | O=C(O)Cn1c2c(c3cc(F)cc(Cl)c31)CN(C(=O)c1cccc(Cl)c1)CC2

target: Prostaglandin E2 receptor EP2 subtype (Homo sapiens, UniProt P43116); assay: Inhibition of beta-arrestin binding to recombinant human prostanoid EP2 receptor expressed in HEK293 cell membranes by beta-lactamase complementation assay
Sequence (P43116 whole entry): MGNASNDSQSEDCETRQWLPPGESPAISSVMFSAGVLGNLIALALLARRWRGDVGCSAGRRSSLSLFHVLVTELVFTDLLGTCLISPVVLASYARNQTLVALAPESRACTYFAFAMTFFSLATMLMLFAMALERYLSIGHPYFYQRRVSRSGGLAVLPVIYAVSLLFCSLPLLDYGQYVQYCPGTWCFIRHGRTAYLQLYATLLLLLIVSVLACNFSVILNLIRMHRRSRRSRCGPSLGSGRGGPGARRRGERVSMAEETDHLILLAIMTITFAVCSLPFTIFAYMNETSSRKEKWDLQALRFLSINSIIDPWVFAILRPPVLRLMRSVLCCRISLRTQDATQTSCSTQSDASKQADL

Row | IC50 [nM] | SMILES
9 | 7400 | O=C(O)Cn1c2c(c3cc(Cl)ccc31)CN(C(=O)c1cccc3ccccc13)CC2
10 | > 10000 | O=C(O)Cn1c2c(c3cc(C(F)(F)F)ccc31)CN(C(=O)c1cccc3ccccc13)CC2
11 | > 10000 | O=C(O)Cn1c2c(c3cc(F)cc(Cl)c31)CN(C(=O)c1cccc(Cl)c1)CC2

target: T2, Prostaglandin E2 receptor EP4 subtype; assay: Displacement of [3H]PGE2 from recombinant human prostanoid EP4 receptor expressed in HEK293 cell membranes after 90 mins by scintillation counting analysis

Row | SMILES | IC50 [nM]
12 | COc1ccc2c(c1)c1c(n2CC(=O)O)CCN(C(=O)c2ccccc2)C1 | > 10000
13 | O=C(O)Cn1c2c(c3ccccc31)CN(C(=O)C1CCCCC1)CC2 | > 10000

The next lines start with the values.

Row | IC50 [nM] | SMILES
14 | > 10000 | O=C(O)Cn1c2c(c3cc(Cl)ccc31)CN(C(=O)c1cccc3ccccc13)CC2
15 | > 10000 | O=C(O)Cn1c2c(c3cc(C(F)(F)F)ccc31)CN(C(=O)c1cccc3ccccc13)CC2
16 | > 10000 | O=C(O)Cn1c2c(c3cc(F)cc(Cl)c31)CN(C(=O)c1cccc(Cl)c1)CC2

organism: Homo sapiens; assay: Selectivity factor, ratio of IC50 for recombinant human prostanoid DP1 receptor to IC50 for recombinant human CRTH2 receptor
Method in brief: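 hDP₁ IC₅₀ came from competitive [³H]PGD₂ binding on CHO cells stably overexpressing recombinant hDP₁. hCRTh2 IC₅₀ came from [³H]PGD₂ (2.5 nM) displacement on membranes of HEK-293 cells stably expressing hCRTh2, incubated 90 min at room temperature, filtered and counted. f_Sel = IC₅₀(hDP₁)/IC₅₀(hCRTh2).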

Row | Ratio IC50 | SMILES
17 | 230 | O=C(O)Cn1c2c(c3cc(Cl)ccc31)CN(C(=O)c1cccc3ccccc13)CC2
18 | 200 | O=C(O)Cn1c2c(c3cc(C(F)(F)F)ccc31)CN(C(=O)c1cccc3ccccc13)CC2
19 | 22 | O=C(O)Cn1c2c(c3cc(F)cc(Cl)c31)CN(C(=O)c1cccc(Cl)c1)CC2

target: T3, Prostaglandin D2 receptor 2 (Homo sapiens, UniProt Q9Y5Y4); assay: Displacement of [3H]PGD2 from recombinant human CRTH2 receptor expressed in HEK293 cell membranes after 90 mins by scintillation counting analysis in presence of human serum albumin
T3 sequence (Q9Y5Y4 whole entry): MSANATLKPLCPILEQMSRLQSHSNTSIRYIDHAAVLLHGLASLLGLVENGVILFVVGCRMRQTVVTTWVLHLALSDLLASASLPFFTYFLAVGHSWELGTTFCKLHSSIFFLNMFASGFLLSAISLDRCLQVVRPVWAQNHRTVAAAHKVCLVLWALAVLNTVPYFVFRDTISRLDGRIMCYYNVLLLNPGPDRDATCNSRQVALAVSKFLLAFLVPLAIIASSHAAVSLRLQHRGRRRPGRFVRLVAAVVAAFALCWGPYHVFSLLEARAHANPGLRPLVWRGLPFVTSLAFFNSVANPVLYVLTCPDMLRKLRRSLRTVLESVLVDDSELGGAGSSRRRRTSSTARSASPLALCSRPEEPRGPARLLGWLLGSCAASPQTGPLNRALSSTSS
Method in brief: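 Same hCRTH2 HEK293 membrane [3H]PGD2 (2.5 nM) displacement, 90 min at room temperature, with 0.5% human serum albumin added to the assay buffer; scintillation counting.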

Row | IC50 [nM] | SMILES
20 | 65 | O=C(O)Cn1c2c(c3cc(Cl)ccc31)CN(C(=O)c1cccc3ccccc13)CC2
21 | 70 | O=C(O)Cn1c2c(c3cc(C(F)(F)F)ccc31)CN(C(=O)c1cccc3ccccc13)CC2
22 | 180 | O=C(O)Cn1c2c(c3cc(F)cc(Cl)c31)CN(C(=O)c1cccc(Cl)c1)CC2

target: T3, Prostaglandin D2 receptor 2; assay: Displacement of [3H]PGD2 from recombinant human CRTH2 receptor expressed in HEK293 cell membranes after 90 mins by scintillation counting analysis
Method in brief: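 Membranes from HEK293 cells expressing hCRTH2 (80 μg protein/well) in Tris pH 7.4 buffer with NaCl, EDTA, 0.1% BSA were incubated with 2.5 nM [3H]PGD2 for 90 min at room temperature. Nonspecific binding was defined with 10 μM PGD2. Samples were filtered on PEI-soaked GF/C and read by scintillation counting.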

Row | SMILES | IC50 [nM]
23 | COc1ccc2c(c1)c1c(n2CC(=O)O)CCN(C(=O)c2ccccc2)C1 | 62
24 | O=C(O)Cn1c2c(c3ccccc31)CN(C(=O)C1CCCCC1)CC2 | 70

More lines, now with the values ahead:

Row | IC50 [nM] | SMILES
25 | 4 | O=C(O)Cn1c2c(c3cc(Cl)ccc31)CN(C(=O)c1cccc3ccccc13)CC2
26 | 11 | O=C(O)Cn1c2c(c3cc(C(F)(F)F)ccc31)CN(C(=O)c1cccc3ccccc13)CC2
27 | 190 | O=C(O)Cn1c2c(c3cc(F)cc(Cl)c31)CN(C(=O)c1cccc(Cl)c1)CC2

target: T4, Prostaglandin G/H synthase 1 (Ovis aries) (UniProt P05979); assay: […] at ovine COX-1 at 10 uM relative to control; set-up: scale not given: the % may be the effect or the level left
T4 sequence (whole entry): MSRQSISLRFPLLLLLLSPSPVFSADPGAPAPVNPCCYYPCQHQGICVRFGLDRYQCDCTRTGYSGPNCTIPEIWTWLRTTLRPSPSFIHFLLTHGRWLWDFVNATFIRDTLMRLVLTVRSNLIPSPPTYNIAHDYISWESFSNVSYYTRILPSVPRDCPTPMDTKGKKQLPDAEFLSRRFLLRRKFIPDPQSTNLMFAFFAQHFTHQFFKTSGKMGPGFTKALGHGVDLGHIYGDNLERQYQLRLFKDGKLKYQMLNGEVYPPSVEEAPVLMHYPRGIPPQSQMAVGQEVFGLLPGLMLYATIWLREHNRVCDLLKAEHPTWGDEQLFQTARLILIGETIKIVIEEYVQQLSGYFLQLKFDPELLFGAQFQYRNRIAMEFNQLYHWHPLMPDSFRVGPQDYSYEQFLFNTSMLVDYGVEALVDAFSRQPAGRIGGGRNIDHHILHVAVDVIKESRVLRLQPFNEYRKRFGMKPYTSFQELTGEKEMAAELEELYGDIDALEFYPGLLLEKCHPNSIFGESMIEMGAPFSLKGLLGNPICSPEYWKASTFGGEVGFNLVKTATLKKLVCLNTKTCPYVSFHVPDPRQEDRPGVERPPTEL
Method in brief: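 Ovine COX-1 activity measured with a commercial kit, following the manufacturer's protocol. Compounds were tested in duplicate at 10 μM final concentration. Activity is expressed as inhibition relative to control.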

Row | SMILES | Activity [%]
28 | COc1ccc2c(c1)c1c(n2CC(=O)O)CCN(C(=O)c2ccccc2)C1 | < 30
29 | O=C(O)Cn1c2c(c3ccccc31)CN(C(=O)C1CCCCC1)CC2 | < 30

Other lines, results leading:

Row | Activity [%] | SMILES
30 | < 30 | O=C(O)Cn1c2c(c3cc(Cl)ccc31)CN(C(=O)c1cccc3ccccc13)CC2
31 | < 30 | O=C(O)Cn1c2c(c3cc(C(F)(F)F)ccc31)CN(C(=O)c1cccc3ccccc13)CC2
32 | < 30 | O=C(O)Cn1c2c(c3cc(F)cc(Cl)c31)CN(C(=O)c1cccc(Cl)c1)CC2

target: T5, Prostaglandin D2 receptor (Homo sapiens, UniProt Q13258); assay: Displacement of [3H]PGD2 from recombinant human prostanoid DP1 receptor expressed in CHO cells after 90 mins by scintillation counting analysis; format: cell-based
T5 sequence (Q13258 whole entry): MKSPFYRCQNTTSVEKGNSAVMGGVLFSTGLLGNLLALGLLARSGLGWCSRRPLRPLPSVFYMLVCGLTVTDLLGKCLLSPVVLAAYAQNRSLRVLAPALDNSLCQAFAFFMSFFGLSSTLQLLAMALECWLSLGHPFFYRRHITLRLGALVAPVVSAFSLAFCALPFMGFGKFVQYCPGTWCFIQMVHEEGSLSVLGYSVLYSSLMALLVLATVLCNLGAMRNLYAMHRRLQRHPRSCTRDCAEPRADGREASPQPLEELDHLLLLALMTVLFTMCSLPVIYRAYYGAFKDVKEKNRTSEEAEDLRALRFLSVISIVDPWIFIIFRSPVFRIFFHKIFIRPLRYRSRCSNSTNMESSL
Method in brief: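 Competitive binding with CHO cells stably expressing high levels of recombinant hDP1, using [3H]PGD2 as ligand; IC50 reported.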

Row | IC50 [nM] | SMILES
33 | 690 | O=C(O)Cn1c2c(c3cc(Cl)ccc31)CN(C(=O)c1cccc3ccccc13)CC2
34 | 2200 | O=C(O)Cn1c2c(c3cc(C(F)(F)F)ccc31)CN(C(=O)c1cccc3ccccc13)CC2
35 | 4100 | O=C(O)Cn1c2c(c3cc(F)cc(Cl)c31)CN(C(=O)c1cccc(Cl)c1)CC2
